According to ChEMBL document CHEMBL1158063, “Awajanomycin, a Cytotoxic gamma-lactone-delta-lactam metabolite from marine-derived Acremonium sp. AWA16-1” (J Nat Prod, 2006):
Converted amounts (≈) assume the structure as drawn. The source made the active and inactive calls. The rule behind the calls is not given here.

Tests used:
[1] = tested on: Alphaproteobacteria; assay: Antimicrobial activity against Alphaproteobacteria MBIC3368 at 50 ug/disk after 48 hrs by paper disk method; type: functional, organism-based
In short: (§1)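 Paper disk method on marine broth agar seeded with the marine strain. Each 6 mm disk was loaded with 50 µg sample, air-dried, and laid on the plate. Inhibition zone read after 48 h at 30 °C.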

[2] = tested on: Leeuwenhoekiella marinoflava; assay: Antimicrobial activity against Cytophaga marinoflava IFO 14170 at 50 ug/disk after 48 hrs by paper disk method; type: functional, organism-based; in short: as §1
[3] = tested on: Salinivibrio costicola; assay: Antimicrobial activity against sSalinivibrio costicola ATCC 33508 at 50 ug/disk after 48 hrs by paper disk method; type: functional, organism-based; in short: as §1
[4] = tested on: Escherichia coli; assay: Antimicrobial activity against Escherichia coli IFO 3301 at 50 ug/disk after 48 hrs by paper disk method; type: functional, organism-based
In short: (§2)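 Paper disk diffusion on nutrient broth agar plates seeded with the test strain. Sample loaded at 50 µg per 6 mm disk, air-dried, and placed on the agar surface. Growth-inhibition zone measured after 48 h incubation at 30 °C.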

[5] = tested on: A549; assay: Cytotoxicity against human A549 cells after 72 hrs by alamar blue assay; type: functional, cell-based; conditions: A549, 72 h
In short: (§3)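 A549 lung adenocarcinoma cells in DMEM with 10% FBS were seeded at 8 × 10^3 cells/well and preincubated 14 h at 37 °C under 5% CO2. Serially diluted samples were then added for 72 h. Alamar Blue was added for a further 4 h, and viability was read as absorbance at 590 nm.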

[6] = tested on: Candida albicans; assay: Antimicrobial activity against sCandida albicans IFO 1060 at 50 ug/disk after 48 hrs by paper disk method; type: functional, organism-based; in short: as §2
[7] = tested on: Bacillus subtilis; assay: Antimicrobial activity against Bacillus subtilis IFO 3134 at 50 ug/disk after 48 hrs by paper disk method; type: functional, organism-based; in short: as §2
[8] = tested on: Staphylococcus aureus; assay: Antimicrobial activity against Staphylococcus aureus IFO 12732 at 50 ug/disk after 48 hrs by paper disk method; type: functional, organism-based; in short: as §2
[9] = tested on: A549; assay: Cytotoxicity against human A549 cells after 72 hrs up to 125 ug/mL by alamar blue assay; type: functional, cell-based; in short: as §3

In the case of `CCCCCCCC(O)/C=C/[C@@H]1[C@H](O)[C@@H](C)NC(=O)[C@]1(O)CO` (some centres undefined), the Activity [1] is reported as “inactive”, the Activity [2] is reported as “inactive” and the Activity [3] is reported as “inactive”. The Activity [4] was “inactive”, the IC50 [5] was 46.4 µg/mL (≈ 141 µM) and the Activity [6] was “inactive”. For the same compound, the Activity [7] was “inactive” and the Activity [8] was “inactive”.

With `CCCCCCCC(O)/C=C/[C@@H]1[C@@H]2OC(=O)[C@@]1(O)C(=O)N[C@@H]2C` (some centres undefined) [AWAJANOMYCIN] the Activity [1] was “inactive”, the Activity [2] was “inactive” and the Activity [3] was “inactive”. For the same compound, the Activity [4] was “inactive”, the IC50 [5] was 27.5 µg/mL (≈ 84.5 µM) and the Activity [6] was “inactive”. The Activity [7] was “inactive” and the Activity [8] was “inactive”.

In the case of `CCCCCCCC(O)/C=C/[C@@H]1[C@H](O)[C@@H](C)NC(=O)[C@]1(O)C(=O)O` (some centres undefined), the Activity [1] is reported as “inactive”, the Activity [2] is reported as “inactive” and the Activity [3] is reported as “inactive”. For the same compound, the Activity [4] was “inactive”, the Activity [9] was “inactive” and the Activity [6] was “inactive”. For the same compound, the Activity [7] was “inactive” and the Activity [8] was “inactive”.
